Results on 5 compounds are retold here after ChEMBL document CHEMBL3871270, “Structural and Biochemical Characterization of the Interaction of Tubulin with Potent Natural Analogues of Podophyllotoxin” (J Nat Prod, 2016).

Structures are written as SMILES. Activity calls are given as the source filed them. The calls are words filed in the database; no cut-off is given here.

By IC50 is commonly meant the midpoint of a concentration-inhibition curve. The term inhibition denotes the share of the control response that was lost under treatment. A word on the Kd: it is the equilibrium constant for the complex coming apart.

Experiment [1] is described as follows: Cytotoxicity against human A549 cells assessed as decrease in cell viability after 48 hrs by MTT assay. Format: functional, cell-based. The following applies: A549, 48 h. In a few lines: (§1)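 A549 lung and A2780 ovarian human carcinoma cells were treated for 48 h, and viability was read by MTT assay. IC50 values are given as mean ± standard error of three independent experiments.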
In general terms: Tetrazolium assays rely on reduction of a dye to a coloured formazan, in cell work by metabolically active cells.

Experiment [2] can be described thus: Cytotoxicity against human A2780 cells assessed as decrease in cell viability after 48 hrs by MTT assay. Format: functional, cell-based. The following applies: A2780, 48 h. In a few lines: as §1
The nature of experiment [3]: Cell cycle arrest in human A549 cells assessed as accumulation at G2/M phase at 100 nM after 20 hrs by propidium iodide staining based flow cytometry. Format: functional. Put shortly: (§2)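 A549 cells were grown for 20 h with compound across 20 nM to 25 μM. DMSO was the negative control and paclitaxel (30−50 nM) the positive control. The percentage of cells in each cell-cycle phase was determined from flow cytometry DNA histograms.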

For experiment [4], the species on record is Homo sapiens. Put plainly: Inhibition of 2-methoxy-5-(2,3,4-trimethoxyphenyl)-2,4,6-cycloheptatrien-1-one binding to colchicine binding site of tubulin (unknown origin) at 10 uM by fluorescence assay. Put shortly: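 Fluorescence emission spectra were recorded at 350 nm excitation for 10 μM purified tubulin plus 10 μM MTC (a colchicine-site probe), with 10 μM test compound. Reference spectra were MTC with tubulin alone and MTC alone. The result is the percent decrease in MTC fluorescence.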

The species named for experiment [5] is Homo sapiens. Put plainly: Inhibition of tubulin assembly (unknown origin) assessed as decrease in pelleted microtubules up to 40 uM after 20 mins. In a few lines: (§3)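 Purified tubulin was assembled at 30 μM, above its 3.3 μM critical concentration, in the presence of compound. The resulting microtubules were pelleted by mild centrifugation to quantify assembly.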

A short description of experiment [6]: (§4) Inhibition of 2-methoxy-5-(2,3,4-trimethoxyphenyl)-2,4,6-cycloheptatrien-1-one binding to colchicine binding site of tubulin (unknown origin) by fluorescence spectroscopic analysis. Also on record: species or system Homo sapiens. Put shortly:
(§5)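 Tubulin binding constants (Kb) were obtained from a competition assay against the colchicine-site fluorescent probe MTC, assuming 1:1 stoichiometry.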

The species named for experiment [7] is Homo sapiens. The description is as §4. In a few lines: as §5
Experiment [8] concerns A549. Put plainly: Binding affinity to alpha-tubulin in human A549 cells assessed as induction of microtubule depolymerization by measuring formation of abnormal type 4 spindles at 100 nM after 24 hrs by immunofluorescence microscopy. Format: cell-based. Put shortly:
(§6)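 A549 cells were exposed to compound or DMSO vehicle for 24 h. They were then stained with DM1A anti-α-tubulin monoclonal antibody for microtubules and Hoechst 33342 for DNA. Cytoplasmic microtubule networks and mitotic spindle morphology, including abnormal type IV ball-shaped spindles, were examined by immunofluorescence microscopy.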

The species named for experiment [9] is Homo sapiens. Put plainly: Binding affinity to tubulin alpha/beta dimer (unknown origin) at 300 uM by STD-NMR method.
The nature of experiment [10]: Cell cycle arrest in human A549 cells assessed as decrease in G1 phase population at 100 nM after 20 hrs by propidium iodide staining based flow cytometry. Format: functional. In a few lines:
as §2
On the technique in general: Flow cytometry measures light scatter and fluorescence of single cells or particles in a stream.

Experiment [11] is filed under the species Homo sapiens. The experiment is described as follows: Binding affinity to tubulin alpha/beta dimer (unknown origin) at 100 uM by STD-NMR method.
Experiment [12] in a line: Cell cycle arrest in human A549 cells assessed as accumulation at G2/M phase at 25 uM after 20 hrs by propidium iodide staining based flow cytometry. Format: functional. Put shortly: (§7)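 A549 cells grown 20 h with compound across 20 nM to 25 μM; DMSO as negative and paclitaxel (30−50 nM) as positive control; DNA content histograms by flow cytometry give percent of cells in each cell cycle phase.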

Experiment [13] is described as follows: Cell cycle arrest in human A549 cells assessed as decrease in G1 phase population at 25 uM after 20 hrs by propidium iodide staining based flow cytometry. Format: functional. Put shortly: as §7
Experiment [14] has as its system A549. The experiment is described as follows: Binding affinity to alpha-tubulin in human A549 cells assessed as induction of microtubule depolymerization by measuring formation of abnormal type 4 spindles at 50 uM after 24 hrs by immunofluorescence microscopy. Format: cell-based. Put shortly:
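A549 cells exposed 24 h, DMSO vehicle control; microtubules stained with DM1A anti-α-tubulin monoclonal antibody and DNA with Hoechst 33342; cytoplasmic microtubule network and mitotic spindle morphology scored by immunofluorescence microscopy.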

The species named for experiment [15] is Homo sapiens. Put plainly: Inhibition of tubulin assembly (unknown origin) assessed as decrease in pelleted microtubules up to 30 uM after 20 mins. Put shortly: as §3
Experiment [16] is filed under the species Homo sapiens. Put plainly: Binding affinity to tubulin alpha/beta dimer (unknown origin) by TR-NOESY NMR spectroscopy.
Experiment [17] can be described thus: Cell cycle arrest in human A549 cells assessed as accumulation at G2/M phase at 1 uM after 20 hrs by propidium iodide staining based flow cytometry. Format: functional. In a few lines:
as §2

A short description of experiment [18]: Cell cycle arrest in human A549 cells assessed as decrease in G1 phase population at 1 uM after 20 hrs by propidium iodide staining based flow cytometry. Format: functional. In a few lines: as §2
The test system of experiment [19] is A549. The experiment is described as follows: Binding affinity to alpha-tubulin in human A549 cells assessed as induction of microtubule depolymerization by measuring formation of abnormal type 4 spindles at 1 uM after 24 hrs by immunofluorescence microscopy. Format: cell-based. Put shortly: as §6

As for `COc1cc([C@@H]2c3cc4c(cc3[C@H](O)[C@H]3COC(=O)[C@H]23)OCO4)cc(OC)c1OC` [PODOFILOX], the half-inhibitory concentration (IC50) in experiment [1] was 15 nM; in experiment [2] it was 18 nM. The Activity in experiment [3] was in the range of 70 to 80%. Moreover, the inhibition in experiment [4] was 68%; in [5], greater than 80%. In addition, in experiment [6], the Kd is 54 nM. In experiment [7], this compound yielded a Kb of 185 ×10⁵ /M. In addition, the result in [8] and in [9] was Active.
Regarding `COc1cc([C@@H]2c3cc4c(cc3[C@H](OC(C)=O)[C@H]3COC(=O)[C@H]23)OCO4)cc(OC)c1OC`, the results for the IC50 in [1] and in experiment [2] were 25 nM and 34 nM, respectively. For the same compound, the outcome in [3], in [10], in experiment [8] and in experiment [11] was Active. For the same compound, the values for the inhibition in experiment [4] and in experiment [5] were 65% and greater than 80%, respectively. This compound also displayed a Kd in [6] of 58 nM. In experiment [7], this compound showed a Kb of 170 ×10⁵ /M.
For the compound `COc1c2c(cc3c1OCO3)[C@@H](c1ccc3c(c1)OCO3)[C@@H]1C(=O)OC[C@@H]1C2`, the IC50 in [1] stood at 8670 nM; in [2] it was 12900 nM. The outcome in experiment [12], in experiment [13] and in experiment [14] was Active. Moreover, the inhibition entry in experiment [4] was “Active”.
Regarding `COc1ccc([C@@H]2c3cc4c(c(OC)c3C[C@H]3COC(=O)[C@@H]32)OCO4)cc1OC`, the IC50 in experiment [1] came out at 33 nM; in experiment [2] it was 84 nM. Besides, the outcome in experiment [3], in experiment [10], in experiment [8], in experiment [11] and in [16] was Active. This compound also displayed an inhibition in experiment [4] of 43%. The inhibition result in experiment [15] was “Active”. In addition, the affinity in [6], expressed as Kd, was 850 nM. The Kb in experiment [7] stood at 11.8 ×10⁵ /M.
As for `COc1cc(C2=C3C(=O)OC[C@@H]3[C@@H](OC(C)=O)c3cc4c(cc32)OCO4)cc(OC)c1OC`, the figures for the IC50 in experiment [1] and in experiment [2] were 263 nM and 587 nM, respectively. The outcome in [17], in [18] and in experiment [19] was Active. Besides, the inhibition in experiment [4] is 17%. In [15], the inhibition entry is “Active”.
